{"source": "paper PMC5616077", "about": "(Toxicology Reports, 2016)", "key": {"[1]": {"system": "HaCaT AHR-KD cells", "assay": "MTT assay", "type": "cell-based, human", "details": "HaCaT AHR-KD, 48 h, up to 20 μM"}, "[2]": {"system": "CYP1A1", "assay": "Western blot, protein level", "type": "cell-based, human", "details": "HaCaT WT, 24 h and 48 h"}, "[3]": {"system": "CYP1B1", "assay": "Real-time PCR, AHR target gene induction", "type": "cell-based, human", "details": "HaCaT cells, 2 and 8 h, up to 1 μM, data not shown"}, "[4]": {"system": "CYP1A1", "assay": "Real-time PCR, AHR target gene induction", "type": "cell-based, human"}, "[5]": {"system": "HaCaT WT cells", "assay": "MTT assay", "type": "cell-based, human", "details": "HaCaT WT, 48 h, up to 20 μM"}, "[6]": {"assay": "MTT assay", "type": "cell-based, human", "details": "human, HaCaT wild-type (WT) cells, calculated EC50 (cytotoxicity, viability), HaCaT WT, 48 h, MTT"}, "[7]": {"system": "HaCaT WT cells", "assay": "Targeted metabolomics", "type": "cell-based, human", "details": "48 h, BAP 1 μM, DALP 0.01 μM", "procedure,_shortened": "(§1)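 Cells in DMEM with 10% FCS were seeded at 1 × 10^5 cells/mL and exposed 24 h later for 48 h, 4 replicates; vehicle controls got 0.1% DMSO. Cells were washed with ice-cold 155 mM ammonium formate pH 7.4, pelleted, weighed and snap-frozen. Extracts went on the p180 kit with isotope-labelled standards, phenylisothiocyanate derivatisation and 5 mM ammonium acetate/methanol extraction. Read by LC–MS/MS (positive) and FIA-MS/MS (±), MRM; μM normalised to pellet weight.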"}, "[8]": {"system": "HaCaT WT cells", "assay": "Enzymatic determination of glutamine", "type": "cell-based, human", "details": "48 h, BAP 1 μM, CRY 1 μM, DALP 0.01 μM"}, "[9]": {"system": "CYP1B1", "assay": "Western blot, protein level", "type": "cell-based, human", "details": "HaCaT WT, 24 h and 48 h"}, "[10]": {"system": "HaCaT AHR-KD cells", "assay": "Targeted metabolomics", "type": "cell-based, human", "details": "48 h, 0.01 μM", "procedure,_shortened": "as §1"}, "[11]": {"system": "carnitine palmitoyltransferase 1 (CPT1)", "details": "liver of rats upon treatment; ref [55], [56]; cited from earlier work"}}, "note": "“Also recorded” adds a separate entry of the source."}
{"compound": "c1ccc2c(c1)cc1ccc3cccc4c5ccccc5c2c1c34", "note": "[DALP, dibenzo[a,l]pyrene]", "values": [{"measurement": "cytotoxicity / cell viability (in words)", "setting": "[1]", "result": "remained unaffected"}, {"measurement": "CYP1A1 protein induction (in words)", "setting": "[2]", "result": "no induction"}, {"measurement": "CYP1B1 mRNA induction at earlier time-points (in words)", "setting": "[3]", "result": "no significant induction"}, {"measurement": "CYP1A1 mRNA induction (in words)", "setting": "[4]; HaCaT WT, 24 h, BAP/CRY 0.1-3.5 μM, DALP 0.01-0.03 μM", "result": "only weakly increased"}, {"measurement": "CYP1A1 mRNA induction at earlier time-points (in words)", "setting": "[4]; HaCaT cells, 2 and 8 h, up to 1 μM, data not shown", "result": "no significant induction"}, {"measurement": "cytotoxicity / cell viability (in words)", "setting": "[5]", "result": "enhanced cytotoxicity; also recorded: very strong cytotoxicity"}, {"measurement": "EC50 at 48 h", "setting": "[6]", "result": 35, "unit": "nM"}, {"measurement": "change of Gln level vs control (in words)", "setting": "[7]; CRY 1 μM", "result": "strongly lowered"}, {"measurement": "change of PCaa_C36:2 level vs control (in words)", "setting": "[7]; CRY 1 μM", "result": "measurable but insignificant decrease"}, {"measurement": "C4:1 concentration", "setting": "[7]; CRY 1 μM, mean ± SD", "result": "1.3 ± 0.1", "unit": "nmol/g pellet weight"}, {"measurement": "C4 concentration", "setting": "[7]; CRY 1 μM, mean ± SD", "result": "2.9 ± 0.3", "unit": "nmol/g pellet weight"}, {"measurement": "C6 (C4:1-DC) concentration", "setting": "[7]; CRY 1 μM, mean ± SD", "result": "2.5 ± 0.2", "unit": "nmol/g pellet weight"}, {"measurement": "C10:2 concentration", "setting": "[7]; CRY 1 μM, mean ± SD", "result": "1.1 ± 0.1", "unit": "nmol/g pellet weight"}, {"measurement": "C12-DC concentration", "setting": "[7]; CRY 1 μM, mean ± SD", "result": "4.2 ± 0.2", "unit": "nmol/g pellet weight"}, {"measurement": "C12:1 concentration", "setting": "[7]; CRY 1 μM, mean ± SD", "result": "1.4 ± 0.1", "unit": "nmol/g pellet weight"}, {"measurement": "C18:1-OH concentration", "setting": "[7]; CRY 1 μM, mean ± SD", "result": "1.0 ± 0.0", "unit": "nmol/g pellet weight"}, {"measurement": "C18:2 concentration", "setting": "[7]; CRY 1 μM, mean ± SD", "result": "1.1 ± 0.1", "unit": "nmol/g pellet weight"}, {"measurement": "Gln concentration", "setting": "[7]; CRY 1 μM, mean ± SD", "result": "65.7 ± 23.9", "unit": "nmol/g pellet weight"}, {"measurement": "PCaa_C32:2 concentration", "setting": "[7]; CRY 1 μM, mean ± SD", "result": "81.9 ± 9.5", "unit": "nmol/g pellet weight"}, {"measurement": "PCaa_C36:2 concentration", "setting": "[7]; CRY 1 μM, mean ± SD", "result": "1417.7 ± 173.7", "unit": "nmol/g pellet weight"}, {"measurement": "PCae_C32:1 concentration", "setting": "[7]; CRY 1 μM, mean ± SD", "result": "164.7 ± 17.4", "unit": "nmol/g pellet weight"}, {"measurement": "PCae_C34:2 concentration", "setting": "[7]; CRY 1 μM, mean ± SD", "result": "170.7 ± 25.4", "unit": "nmol/g pellet weight"}, {"measurement": "PCae_C34:3 concentration", "setting": "[7]; CRY 1 μM, mean ± SD", "result": "20.8 ± 3.3", "unit": "nmol/g pellet weight"}, {"measurement": "PCae_C36:2 concentration", "setting": "[7]; CRY 1 μM, mean ± SD", "result": "235.3 ± 25.3", "unit": "nmol/g pellet weight"}, {"measurement": "PCae_C36:3 concentration", "setting": "[7]; CRY 1 μM, mean ± SD", "result": "65.2 ± 8.9", "unit": "nmol/g pellet weight"}, {"measurement": "PCae_C38:1 concentration", "setting": "[7]; CRY 1 μM, mean ± SD", "result": "18.7 ± 1.2", "unit": "nmol/g pellet weight"}, {"measurement": "PCae_C38:2 concentration", "setting": "[7]; CRY 1 μM, mean ± SD", "result": "50.7 ± 5.2", "unit": "nmol/g pellet weight"}, {"measurement": "PCae_C38:3 concentration", "setting": "[7]; CRY 1 μM, mean ± SD", "result": "18.5 ± 1.8", "unit": "nmol/g pellet weight"}, {"measurement": "PCae_C38:4 concentration", "setting": "[7]; CRY 1 μM, mean ± SD", "result": "38.1 ± 4.0", "unit": "nmol/g pellet weight"}, {"measurement": "PCae_C40:4 concentration", "setting": "[7]; CRY 1 μM, mean ± SD", "result": "7.6 ± 0.5", "unit": "nmol/g pellet weight"}, {"measurement": "PCae_C40:5 concentration", "setting": "[7]; CRY 1 μM, mean ± SD", "result": "16.5 ± 1.5", "unit": "nmol/g pellet weight"}, {"measurement": "SM_C16:1 concentration", "setting": "[7]; CRY 1 μM, mean ± SD", "result": "25.5 ± 2.1", "unit": "nmol/g pellet weight"}, {"measurement": "alpha-AAA concentration", "setting": "[7]; CRY 1 μM, mean ± SD", "result": "2.0 ± 1.1", "unit": "nmol/g pellet weight"}, {"measurement": "change of alpha-AAA level vs control (in words)", "setting": "[7]", "result": "strong down-regulation"}, {"measurement": "change of carnitines (e.g. C18:2) vs control (in words)", "setting": "[7]", "result": "strong up-regulation"}, {"measurement": "relative Gln level, enzymatic assay (in words)", "setting": "[8]", "result": "downregulated approximately two-fold"}, {"measurement": "CYP1B1 protein induction (in words)", "setting": "[9]", "result": "no induction"}, {"measurement": "metabolite levels vs control (in words)", "setting": "[10]", "result": "remained virtually unaffected"}]}
{"compound": "Clc1cc2c(cc1Cl)Oc1cc(Cl)c(Cl)cc1O2", "note": "[TCDD, 2,3,7,8-tetrachlorodibenzo-p-dioxin]", "values": [{"measurement": "increase of carnitine palmitoyltransferase 1 (CPT1)", "setting": "[11]", "result": "more than 3 fold"}]}
